{"source": "paper PMC6945491", "about": "(Biomaterials, 2019)", "key": {"[1]": {"test_system": "HIV-1ADA", "assay": "EC50 by HIV-1 RT activity in infected MDM", "assay_type": "cell-based", "details": "Human immunodeficiency virus 1, 240 h, read-out: EC50 (RT activity)", "in_short": "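Human MDM (80,000 cells/well) pretreated 60 min with test compound or parent drug. Infected with HIV-1ADA at MOI 0.1 for 4 h, then cultured 10 days at the same drug concentration with half-medium changes every other day. Supernatant RT activity measured on day 10. EC50 fitted by sigmoidal 4-point logarithmic regression; triplicate.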"}, "[2]": {"test_system": "HIV-1NL4–3-eGFP", "assay": "EC50 by HIV-1 RT activity in infected CEM-CD4+ T cells", "assay_type": "cell-based", "details": "Human immunodeficiency virus 1, T-cell, 240 h, read-out: EC50 (RT activity)"}, "[3]": {"test_system": "MDM", "assay": "Drug uptake and 3TC-TP formation in MDM", "assay_type": "cell-based, human", "details": "100 μM, over 24 h", "in_short": "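Human monocytes differentiated 7–10 days in DMEM with 10% heat-inactivated pooled human serum and 1,000 U/ml M-CSF at 37°C, 5% CO2. MDM exposed to 100 μM nanoformulated prodrug or parent drug. At sampling, cells washed twice in PBS, scraped, counted and pelleted. Pellets extracted in methanol with sonication, then drug measured by LC-MS/MS. 3TC-TP quantified by an established protocol. Triplicate.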"}, "[4]": {"test_system": "HIV-1ADA", "assay": "Long-term antiretroviral efficacy in MDM", "assay_type": "cell-based", "details": "8 h 100 μM, HIV-1ADA challenge", "in_short": "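MDM loaded 8 h with 100 μM test compound or parent drug, washed with PBS and kept drug-free with half-medium exchanges every other day. Challenged with HIV-1ADA (MOI 0.1) at days 1–30 after loading, then virus medium replaced. Ten days later medium RT activity was expressed as % of infected untreated cells. Cells fixed in 4% paraformaldehyde and HIV-1 p24 immunostained.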"}, "[5]": {"assay": "Pharmacokinetics and biodistribution in rats", "details": "single IM 75 mg/kg, after one day, limit of quantitation, data not shown"}}}
{"compound": "Nc1ccn([C@H]2CS[C@@H](CO)O2)c(=O)n1", "note": "[3TC, 2’,3’-Dideoxy-3’-Thiacytidine]", "values": [{"measurement": "EC50", "setting": "[1]", "value": 19.4, "unit": "nM"}, {"measurement": "EC50", "setting": "[2]", "value": 35.4, "unit": "nM"}, {"measurement": "intracellular drug concentration", "setting": "[3]", "value": "< 0.5", "unit": "μg/10^6 cells"}, {"measurement": "time of viral breakthrough after treatment", "setting": "[4]", "value": "within one day"}, {"measurement": "drug levels in plasma and tissues", "setting": "[5]", "value": "≤ 0.05", "unit": "ng/mL"}]}
